TRPC6 activator = activates the mouse TRPC6 cation channel; 310,000 compounds, 0.13% hits; Q61143; AID 2550; HEK293-TRPC6 membrane potential dye fluorescence; active compounds read high; B-score at 10 µM;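 active = B-score of the integrated fluorescence ratio above library mean plus 3 SD, and starting fluorescence ratio within library mean plus 5 SD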;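 also: higher score means more depolarization so channel activation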
TRPC4 act = opens the mouse TRPC4 cation channel; HEK293 TRPC4beta/mu-opioid, Fluo4 calcium fluorescence; active compounds read high; 310,000 compounds, 0.49% hits; B-score at 10 µM; Q9QUQ5;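 active = B-score above 5 SD of library B-scores, and initial fluorescence ratio not above library mean plus 5 SD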;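 also: positive B-score marks a calcium rise read as TRPC4 activation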
Target sequence (Q9QUQ5 whole entry, looked up): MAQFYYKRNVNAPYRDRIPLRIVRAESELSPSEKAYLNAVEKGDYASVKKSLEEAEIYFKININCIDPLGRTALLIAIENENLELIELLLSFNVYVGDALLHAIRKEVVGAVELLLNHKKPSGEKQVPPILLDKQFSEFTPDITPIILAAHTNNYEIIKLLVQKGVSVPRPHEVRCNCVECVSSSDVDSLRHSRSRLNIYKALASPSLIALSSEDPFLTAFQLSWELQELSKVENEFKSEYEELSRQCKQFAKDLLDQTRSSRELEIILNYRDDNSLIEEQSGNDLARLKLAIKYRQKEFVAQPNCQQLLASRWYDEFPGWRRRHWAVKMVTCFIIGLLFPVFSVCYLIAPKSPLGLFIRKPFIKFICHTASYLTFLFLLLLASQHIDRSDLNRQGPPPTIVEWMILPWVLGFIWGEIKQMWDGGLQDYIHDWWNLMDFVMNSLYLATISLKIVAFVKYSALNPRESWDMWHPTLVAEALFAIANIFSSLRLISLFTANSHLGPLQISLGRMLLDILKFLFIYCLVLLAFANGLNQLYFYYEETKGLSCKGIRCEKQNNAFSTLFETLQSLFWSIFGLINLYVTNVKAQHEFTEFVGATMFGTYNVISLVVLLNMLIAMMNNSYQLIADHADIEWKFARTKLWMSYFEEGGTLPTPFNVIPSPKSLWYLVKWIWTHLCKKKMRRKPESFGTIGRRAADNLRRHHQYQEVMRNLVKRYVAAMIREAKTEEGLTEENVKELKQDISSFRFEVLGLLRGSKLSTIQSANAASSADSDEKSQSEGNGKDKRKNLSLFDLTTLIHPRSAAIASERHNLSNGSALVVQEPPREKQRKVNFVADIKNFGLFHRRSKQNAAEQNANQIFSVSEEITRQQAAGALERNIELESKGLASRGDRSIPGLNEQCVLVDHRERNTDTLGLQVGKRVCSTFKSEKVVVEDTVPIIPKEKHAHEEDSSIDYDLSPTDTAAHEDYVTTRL
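Material: TRPC4beta and mu-opioid receptor HEK293 stable cells | Incubation: 45 min room-temperature Fluo4 loading, 110 s read | Detection: Kinetic Fluo4 calcium fluorescence | Measure: Integrated baseline-normalised fluorescence ratio, converted to per-well B score | Benchmarks: Low control buffer alone, high control maximal DAMGO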
TRPC6 inhibitor = mouse TRPC6 channel inhibition; Q61143; HEK293-TRPC6, membrane potential dye, ACh-evoked depolarization; active compounds read low; B-score at 10 µM; 310,000 compounds, 1.1% hits; AID 2553;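 active = B-score under library mean minus 3 SD, initial fluorescence not abnormally high, positive integrated signal ratio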;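 also: B-score derived from integrated fluorescence ratio over the kinetic read; more negative B-score means stronger inhibition of depolarization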
TRPC4 PAM = TRPC4 (mouse) allosteric potentiation; Q9QUQ5; HEK293 TRPC4beta/mu-opioid, DAMGO EC20, Fluo-4 Ca2+ flux; active compounds read high; B-score at 10 µM; 310,000 compounds, 0.42% hits;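 active = B-score of calcium response area above 5 SD of library B-scores, with initial fluorescence ratio within 5 SD of library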;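 also: B-score of integrated fluorescence ratio over time as area under calcium response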
TRPC4 block = blocks the mouse TRPC4 cation channel. Q9QUQ5. HEK293 TRPC4beta/mu-opioid, DAMGO-evoked Fluo4 calcium flux; active compounds read low. B-score at 10 µM. 300,000 compounds, 0.39% hits;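 active = B-score over 3 SD under the library average, no early fluorescence shift, positive overall ratio signal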
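Test system – stable TRPC4beta/mu-opioid receptor HEK293 cells · Probe or stimulus – DAMGO, a submaximal dose followed by a maximal one · Dosing – one concentration per compound · Signal – Fluo4 calcium fluorescence by kinetic imaging, 5 s 1 Hz baseline · Evaluation – per-well B score of integrated baseline-normalized Fluo4 ratio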
TRPC4 sel inh 2 = second check of whether TRPC6 inhibitors also affect mouse TRPC4; shares compounds with TRPC6 inhibitor; HEK293 TRPC4/MOR, membrane potential dye fluorescence; channel activated by saturating DAMGO dose; inhibition, % at 10 µM; 920 compounds, 42% hits; AID 2776;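 active = compounds whose fluorescence signal differed from control wells by over 3 SD, either direction, in both duplicate plates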
TRPC4 spec = mouse TRPC4 off-target activity of TRPC6 inhibitors; 920 compounds, 61% hits; HEK293 TRPC4/mu-opioid, membrane potential fluorescence; shares compounds with TRPC6 inhibitor; activity change, negative = inhibition, % at 10 µM;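 active = rise or fall in signal beyond 3 SD of buffer-only wells in both replicate plates, either sign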;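 also: integrated kinetic ratio of fluorescence range over baseline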
HEK293 MPD ctr 2-1 = second counter-screen for TRPC6 inhibitors: parental HEK293 cells; shares compounds with TRPC6 inhibitor; parental HEK293 membrane potential dye fluorescence; maximal acetylcholine challenge after compound addition; signal change vs control, % at 10 µM; 920 compounds, 31% hits;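 active = membrane potential signal moving either way by over 3 SD of the maximum-effect control, in both duplicate plates, meaning non-specific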
HEK293 MPD ctr-1 = checks TRPC6 inhibitor effects in parental HEK293 cells; shares compounds with TRPC6 inhibitor; parental HEK293 membrane potential dye fluorescence; membrane potential signal change, % at 10 µM; 920 compounds, 60% hits;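 active = membrane potential signal shifting up or down by more than 3 SD of buffer-only wells, on both duplicate plates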
HEK293 MPD ctr-2 = parental HEK293 nonspecific activity of TRPC6 modulators. shares compounds with TRPC6 inhibitor. membrane potential dye fluorescence. membrane potential signal change, % at 10 µM. 2,400 compounds, 51% hits. AID 488924;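 active = membrane potential signal moves up or down beyond 5 SD from buffer-only wells, on both duplicate plates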
HEK293 MPD ctr 2-2 = parental HEK293 nonspecific activity of TRPC6 modulators, second screen; 2,400 compounds, 14% hits; membrane potential dye fluorescence; after compound, maximal acetylcholine stimulation; shares compounds with TRPC6 inhibitor; inhibition, % at 10 µM;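 active = membrane potential signal drops by more than 5 SD from the mean control signal, in both duplicate plates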;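 also: plate controls were acetylcholine ECmax control wells for no effect and buffer only wells for full effect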
TRPC4/MOR mod = mouse TRPC4 off-target activity of TRPC6 modulators; percent change from control (negative = decrease, positive = increase), % at 10 µM; HEK293 TRPC4/mu-opioid, membrane potential fluorescence; shares compounds with TRPC6 inhibitor; 2,400 compounds, 69% hits;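 active = membrane potential signal moved up or down beyond 5 SD of buffer control wells, in both duplicate plates, actives on both sides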;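 also: plate controls were assay buffer wells for no effect and DAMGO maximal-effect wells for full effect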
TRPC4/MOR inh 2 = second selectivity test of TRPC6 modulators against mouse TRPC4 | shares compounds with TRPC6 inhibitor | HEK293 TRPC4/mu-opioid, membrane potential dye fluorescence; stimulated with maximal-effect DAMGO | inhibition, % at 10 µM | 2,400 compounds, 55% hits | AID 488928;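 active = drop in membrane potential signal beyond 5 SD of the control wells in both duplicate plates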;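 also: TRPC4 counter screen for TRPC6 hits run under conditions tuned for TRPC6 not TRPC4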
TRPC6 block conf = mouse TRPC6 inhibitor confirmation | shares compounds with TRPC6 inhibitor | HEK293-TRPC6, membrane potential dye, ACh-evoked depolarization | inhibition, % at 10 µM | 3,300 compounds, 43% hits;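 active = fluorescence ratio falls more than 5 SD below the full-stimulation control mean, in both duplicate runs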;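 also: integrated fluorescence ratio of peak minus minimum over baseline after agonist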
TRPC6 act confirm = mouse TRPC6 activator confirmation; shares compounds with TRPC6 inhibitor; HEK293-TRPC6 membrane potential dye fluorescence, FDSS; activation, % at 10 µM; 2,800 compounds, 11% hits; AID 488961;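 active = ratio signal rise beyond 5 SD above unstimulated control wells' mean, seen in both duplicate runs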;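 also: plate controls were buffer EC0 wells for no effect and acetylcholine ECmax response for full effect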
Active calls of the source: *; i = inactive; / = not tested or not shown. A selection: hits, their analogues and other compounds. The true share with any hit is near 2.3%.

SMILES | TRPC6 activator | TRPC4 act | TRPC6 inhibitor | TRPC4 PAM | TRPC4 block | HEK293 MPD ctr-2 | HEK293 MPD ctr 2-2 | TRPC4/MOR mod | TRPC4/MOR inh 2 | TRPC6 block conf | TRPC6 act confirm | others
CC(C)CC[n+]1ccccc1/C=C/c1ccc(N(C)C)cc1 | i | 66* | -5.8* | i | i | 719%* | 113%* | 115%* | i | 68%* | /
CCc1cc(C(=O)NCC(C)(C)N2CCOCC2)sc1C | i | i | i | i | i | / | / | / | / | / | /
COc1ccc(-c2nc3cc(C)ccn3c2NCC2CCCO2)cc1OC (stereo not given) | i | i | -6.9* | i | i | -223%* | 80%* | -38%* | 44%* | 56%* | i
OCCNCc1ccc(OCc2ccc(Cl)cc2Cl)cc1 | i | i | -6.7* | i | i | / | / | / | / | i | / | TRPC4 sel inh 2=68%*;TRPC4 spec=8.3%*;HEK293 MPD ctr 2-1=283%*;HEK293 MPD ctr-1=11%*
O=C(COc1ccc2c3c(c(=O)oc2c1)CCCC3)NC(Cc1ccc(Cl)cc1)C(=O)O (stereo not given) | i | i | -7* | i | i | / | / | / | / | i | i | TRPC4 sel inh 2=i;TRPC4 spec=4.7%*;HEK293 MPD ctr 2-1=i;HEK293 MPD ctr-1=2.1%*
CN(C)c1ccc(C(=S)N2CCCC2)cc1Br | i | i | i | i | i | / | / | / | / | / | /
OCC[C@H]1C[C@@H](O)[C@H](O)[C@@]2(CCCCO2)O1 | i | i | -7.4* | i | i | / | / | / | / | i | i | TRPC4 sel inh 2=i;TRPC4 spec=i;HEK293 MPD ctr 2-1=i;HEK293 MPD ctr-1=i
CCOC(=O)c1cnc2c(Cl)cc(Cl)cc2c1NCCOCCO | i | i | i | i | i | / | / | / | / | / | /
COc1ccc2c(c1)c(C(=O)CN1CCN(Cc3ccccc3)CC1)c(C)n2C | i | i | -5.3* | i | i | i | i | -14%* | 60%* | i | i
CCOc1ccccc1N1CCN(C(=O)NCc2ccc(C)cc2)CC1 | i | i | i | i | i | / | / | / | / | / | /
COc1ccccc1N1CCc2c(C)nc3c(OC)cccc3c21 | i | i | -6.5* | i | -6* | -114%* | i | -19%* | 58%* | 46%* | i
N#Cc1c2ccc(O)cc2n2ccccc12 | 16* | i | -6.8* | i | i | 436%* | 86%* | 55%* | i | 64%* | 126%*
O=c1nc2n(c3ncccc13)CCCCC2 | i | i | i | i | i | / | / | / | / | / | /
Cc1sc(NC(=O)CN(Cc2ccc(F)cc2)C(=O)C(C)(C)C)c(C(N)=O)c1C | i | i | i | i | i | / | / | / | / | / | /
CCOC(=O)Cn1c(=S)[nH]c2c(oc3ccc(Cl)cc32)c1=O | i | i | i | i | i | / | / | / | / | / | /
O=C1N(Cc2cccc(Cl)c2)C[C@@H]2C[C@@H](c3cccn3-c3nccs3)N3CCC[C@@]123 | i | i | i | i | i | / | / | / | / | / | /
Cc1cc(OCCN2CCC(Cc3ccccc3)CC2)ccc1[N+](=O)[O-] | i | i | -8.2* | i | i | / | / | / | / | i | i | TRPC4 sel inh 2=54%*;TRPC4 spec=i;HEK293 MPD ctr 2-1=i;HEK293 MPD ctr-1=i
Cc1cccn2c(=O)c3cc(C(=O)NC4CCCC4)c(=N)n(CC4CCCO4)c3nc12 (stereo not given) | i | i | -5.8* | i | i | i | i | i | 32%* | i | i
O=C(Nc1cccc(NC(=O)c2ccc(Br)o2)n1)c1ccc(Br)o1 | i | i | -6.3* | i | i | i | i | i | i | i | i
CCN(CC)CCCNC(=O)c1cc(-c2ccc(Cl)c(Cl)c2)on1 | i | i | -6.4* | i | i | 149%* | i | 26%* | 54%* | i | /
Cc1ccc(S(=O)(=O)n2cnc(C)c2)cc1 | i | i | -8.2* | i | i | / | / | / | / | i | i | TRPC4 sel inh 2=i;TRPC4 spec=i;HEK293 MPD ctr 2-1=i;HEK293 MPD ctr-1=i
O=C(Cc1ccc(F)cc1)Nc1c2c(nn1-c1cccc(Cl)c1)CS(=O)C2 (stereo not given) | i | i | i | i | i | / | / | / | / | / | /
CN(C)c1ccc2nc3ccc(=[N+](C)C)cc-3sc2c1 | i | i | -14* | i | i | -224%* | 132%* | -36%* | 66%* | 80%* | i
O=C(NCc1ccccn1)C1CC(c2ccccc2O)=NO1 (stereo not given) | i | i | -5.4* | i | i | i | i | i | i | i | i
Cc1cccn2c(=O)c3cc(C(=O)NCC4CCCO4)c(=N)n(C4CCCCC4)c3nc12 (stereo not given) | i | i | i | i | i | / | / | / | / | / | /
COc1ccc(N(CC(=O)Nc2cc(Cl)ccc2C)S(=O)(=O)c2c(C)n[nH]c2C)cc1 | i | i | i | i | i | / | / | / | / | / | /
COc1ccccc1NC(=O)Cn1cnc2c(nnn2-c2ccc(C)cc2)c1=O | i | i | i | i | i | / | / | / | / | / | /
CCOC(=O)c1c(N)n(C2CC(C)(C)NC(C)(C)C2)c2nc3ccccc3nc12 | i | i | -5.4* | i | i | -294%* | i | -55%* | 43%* | i | i
CC[N+](C)(CC)CCOC(=O)C(O)(c1ccccc1)C1CCCCC1 (stereo not given) | i | i | -8.9* | i | i | / | / | / | / | 83%* | i | TRPC4 sel inh 2=i;TRPC4 spec=i;HEK293 MPD ctr 2-1=-33%*;HEK293 MPD ctr-1=i
